The target of the assay is T1, Phosphatidylinositol 3,4,5-trisphosphate 5-phosphatase 2 (Mus musculus) (UniProt Q6P549).
T1 sequence (whole entry): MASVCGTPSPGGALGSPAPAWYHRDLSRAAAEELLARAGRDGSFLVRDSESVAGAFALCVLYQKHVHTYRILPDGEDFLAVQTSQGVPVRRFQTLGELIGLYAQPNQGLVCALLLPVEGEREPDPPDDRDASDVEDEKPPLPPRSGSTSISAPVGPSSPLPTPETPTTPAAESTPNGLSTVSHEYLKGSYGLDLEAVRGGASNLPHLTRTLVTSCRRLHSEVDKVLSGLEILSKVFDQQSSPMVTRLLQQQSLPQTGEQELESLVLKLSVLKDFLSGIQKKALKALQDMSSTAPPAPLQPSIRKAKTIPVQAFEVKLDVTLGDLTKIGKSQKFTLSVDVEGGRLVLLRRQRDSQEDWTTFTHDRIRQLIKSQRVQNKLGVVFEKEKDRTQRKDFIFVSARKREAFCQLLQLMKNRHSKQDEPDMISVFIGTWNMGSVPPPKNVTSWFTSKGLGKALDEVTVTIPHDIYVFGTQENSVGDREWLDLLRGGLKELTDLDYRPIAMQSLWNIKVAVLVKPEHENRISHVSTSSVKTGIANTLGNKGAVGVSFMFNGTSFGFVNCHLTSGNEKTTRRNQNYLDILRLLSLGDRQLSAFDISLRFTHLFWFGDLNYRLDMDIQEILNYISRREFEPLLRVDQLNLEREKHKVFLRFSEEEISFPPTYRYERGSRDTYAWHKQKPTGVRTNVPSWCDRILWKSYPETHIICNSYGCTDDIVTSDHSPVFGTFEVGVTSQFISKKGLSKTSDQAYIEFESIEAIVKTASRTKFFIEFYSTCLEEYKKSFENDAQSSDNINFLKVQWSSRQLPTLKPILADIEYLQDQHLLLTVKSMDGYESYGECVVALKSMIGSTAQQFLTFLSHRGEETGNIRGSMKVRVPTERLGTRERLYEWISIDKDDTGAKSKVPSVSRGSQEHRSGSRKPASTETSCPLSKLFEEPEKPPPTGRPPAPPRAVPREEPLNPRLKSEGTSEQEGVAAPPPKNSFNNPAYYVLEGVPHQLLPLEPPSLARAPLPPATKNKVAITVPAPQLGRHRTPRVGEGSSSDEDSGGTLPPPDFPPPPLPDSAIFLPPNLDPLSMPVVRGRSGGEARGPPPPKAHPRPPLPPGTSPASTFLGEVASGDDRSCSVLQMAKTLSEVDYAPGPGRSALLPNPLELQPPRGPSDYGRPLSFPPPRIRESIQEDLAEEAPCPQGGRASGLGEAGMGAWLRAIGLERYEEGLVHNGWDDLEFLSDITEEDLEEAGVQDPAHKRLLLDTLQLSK
As to the kind of experiment: Inhibition of SHIP2 in mouse 3T3L1 cells assessed as reduction of TNF-alpha induced decrease in insulin-stimulated Akt phosphorylation at Thr308 at 10 uM treated for 15 mins after TNF alpha challenge for 16 hrs and prior to insulin stimulation measured after 2 hrs by Western blot analysis. The format is cell-based. The conditions noted are these: 3T3-L1. The method, boiled down:
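3T3-L1 fibroblasts differentiated into adipocytes, then serum-starved 16 h with TNFα 20 ng/mL. Treated with compound 10 µM or 0.1% DMSO for 15 min, then stimulated with 17 nM insulin at 37 °C for 2 h. Cells lysed on ice at pH 7.5 and Thr308 phospho-Akt measured by western blot. Results given as fold change versus TNFα+insulin control. Mean ± SE.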
(Immunoblotting shows a protein as a band on a membrane.)

The structures appear in SMILES notation. The source made the active and inactive calls. The rule behind the calls is not given here.

Turning to `O=C(Cc1c(F)cccc1F)Nc1cc(OCc2ccc(Cl)cc2)ccn1`, the inhibition result is “Active”.

(Values after ChEMBL document CHEMBL2331279, “Rational design and synthesis of 4-substituted 2-pyridin-2-ylamides with inhibitory effects on SH2 domain-containing inositol 5'-phosphatase 2 (SHIP2)” (Eur J Med Chem, 2013).)
